In ChEMBL document CHEMBL1141192 (J Med Chem, 2005):
Converted amounts (≈) assume the structure as drawn.

What was measured:
[1] = tested on: Rattus norvegicus; assay: Hyperalgesia in male SD rat administered 1 hr before carrageenan injection, analgesia tested at 5 hrs; assay type: functional, Sprague-Dawley
Outline: (§1)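 Fasted male SD rats (94–118 g); compound suspended in 0.1% MC, given orally at 1, 3 and 10 mg/kg either 1 h before (prophylactic) or 2 h after (therapeutic) intraplantar carrageenan (1%, 100 μL/paw). Mechanical threshold read by Randall-Selitto analgesimeter at 3, 4, 5 and 6 h post-carrageenan.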

[2] = tested on: Rattus norvegicus; assay: Hyperalgesia in male SD rat administered 2 hrs after carrageenan injection, analgesia tested at 3 hrs; assay type: functional; settings: Sprague-Dawley; outline: as §1
[3] = tested on: Rattus norvegicus; assay: Hyperalgesia in male SD rat administered 2 hrs after carrageenan injection, analgesia tested at 4 hrs; assay type: functional; settings: Sprague-Dawley; outline: as §1
[4] = tested on: Rattus norvegicus; assay: Hyperalgesia in male SD rat administered 2 hrs after carrageenan injection, analgesia tested at 5 hrs; assay type: functional; settings: Sprague-Dawley; outline: as §1
[5] = organism: Rattus norvegicus; assay: Inhibition of formalin induced paw pain in male SD rat; assay type: functional; settings: Sprague-Dawley
Outline: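 Fasted male SD rats (4 weeks, 105–115 g), six per dose group; compound in 0.1% MC po at 0.3, 1, 3 and 10 mg/kg, 15 min before 50 μL of 2% formalin s.c. into right hindpaw plantar surface.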

[6] = tested on: Rattus norvegicus; assay: Hyperalgesia in male SD rat administered 1 hr before carrageenan injection, analgesia tested at 3 hrs; assay type: functional; settings: Sprague-Dawley; outline: as §1
[7] = tested on: Rattus norvegicus; assay: Hyperalgesia in male SD rat administered 1 hr before carrageenan injection, analgesia tested at 4 hrs; assay type: functional; settings: Sprague-Dawley; outline: as §1
[8] = Clearance in dog at 3 mg/kg, po; assay type: ADME, organism-based, Canis lupus familiaris; set-up: dose 3 mg/kg, route oral; settings: in vivo
Outline: (§2)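 Compound at 3 mg/kg in 0.1% MC given po or iv to rats or dogs; plasma sampled at 0.25, 0.5, 1, 2, 4, 8 and 24 h; drug levels measured by HPLC.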

[9] = tested on: Rattus norvegicus; assay: Hyperalgesia in male SD rat administered 2 hrs after carrageenan injection, analgesia tested at 6 hrs; assay type: functional, Sprague-Dawley; outline: as §1
[10] = organism: Rattus norvegicus; assay: Rotarod test in rat at 0.5 hrs; assay type: functional; settings: Sprague-Dawley
Outline: (§3)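 Fasted male SD rats (94–104 g), n = 6 per dose group, given 10–300 mg/kg po in 0.1% MC after training on a 5 rpm rotorod; walking time recorded at 0, 0.5, 1, 2 and 5 h post-dose, 150 s cutoff.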

[11] = organism: Rattus norvegicus; assay: Rotarod test in rat at 1 hr; assay type: functional; settings: Sprague-Dawley; outline: as §3
[12] = organism: Rattus norvegicus; assay: Rotarod test in rat at 2 hrs; assay type: functional; settings: Sprague-Dawley; outline: as §3
[13] = organism: Rattus norvegicus; assay: Rotarod test in rat at 5 hrs; assay type: functional; settings: Sprague-Dawley; outline: as §3
[14] = tested on: Callitrichinae; assay: Bradykinin-induced licking in male marmoset monkey; assay type: functional, Callithrix jacchus
Outline: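 Male marmosets (293–359 g), 4–6 per group, individually housed; dosed po at 0.1, 1.0 and 10 mg/kg in 0.1% MC (vehicle control). 60 min post-dose, 100 μL of 1 mM bradykinin in saline injected i.pl. into foot pad. Response scored 0–3 every 15 s for 15 min from video; ataxia, sedation, emesis monitored. Alternate foot pads, 2-week intervals.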

[15] = Oral bioavailability in rat at 3 mg/kg, po; assay type: ADME, organism-based; settings: in vivo; outline: as §2
[16] = Half life at early phase in rat at 3 mg/kg, po; assay type: ADME, organism-based; set-up: dose 3 mg/kg, route oral; settings: in vivo; outline: as §2
[17] = Half life at late phase in rat at 3 mg/kg, po; assay type: ADME, organism-based; set-up: dose 3 mg/kg, route oral; settings: in vivo; outline: as §2
[18] = Metabolic stability by incubation with human liver microsomes; assay type: ADME, Microsome
[19] = tested on: Rattus norvegicus; assay: Toxicity in rat liver administered at 75 umol/kg, iv; assay type: organism-based; settings: in vivo
Outline: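 Three male rats given 75 μmol/kg total iv in 75:25 PEG-400/saline as two 40-min infusions 12 h apart; serum taken 24 h after first infusion for bilirubin, SGOT, SGPT, creatine, GGT, albumin, glucose, BUN and ALP.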

[20] = Half life in dog at 3 mg/kg, po; assay type: ADME, organism-based, Canis lupus familiaris; set-up: dose 3 mg/kg, route oral; settings: in vivo; outline: as §2
[21] = Time taken to achieve maximum concentration in rat at 3 mg/kg, po; assay type: ADME, organism-based; set-up: dose 3 mg/kg, route oral; settings: in vivo; outline: as §2
[22] = Time taken to achieve maximum concentration in dog at 3 mg/kg, po; assay type: ADME, organism-based, Canis lupus familiaris; set-up: dose 3 mg/kg, route oral; settings: in vivo; outline: as §2
[23] = Maximum concentration in rat at 3 mg/kg, po; assay type: ADME, organism-based; set-up: dose 3 mg/kg, route oral; settings: in vivo; outline: as §2
[24] = Maximum concentration in dog at 3 mg/kg, po; assay type: ADME, organism-based, Canis lupus familiaris; set-up: dose 3 mg/kg, route oral; settings: in vivo; outline: as §2
[25] = AUC (0-24) in rat at 3 mg/kg, po; assay type: ADME, organism-based; set-up: time < 24 hr, dose 3 mg/kg, route oral; settings: plasma
[26] = AUC (0-24) in dog at 3 mg/kg, po; assay type: ADME, organism-based, Canis lupus familiaris; set-up: time < 24 hr, dose 3 mg/kg, route oral; settings: plasma
[27] = tested on: Rattus norvegicus; assay: Volume of distribution in rat at 3 mg/kg, po; assay type: ADME, organism-based; set-up: dose 3 mg/kg, route oral; settings: in vivo; outline: as §2
[28] = tested on: Canis familiaris; assay: Volume of distribution in dog at 3 mg/kg, po; assay type: ADME, organism-based, Canis lupus familiaris; set-up: dose 3 mg/kg, route oral; settings: in vivo; outline: as §2
[29] = Clearance in rat at 3 mg/kg, po; assay type: ADME, organism-based; set-up: dose 3 mg/kg, route oral; settings: in vivo; outline: as §2
[30] = target: Adenosine kinase (Homo sapiens, UniProt P55263); assay: Inhibitory activity against recombinant human adenosine kinase
Chain of Adenosine kinase (P55263 whole entry): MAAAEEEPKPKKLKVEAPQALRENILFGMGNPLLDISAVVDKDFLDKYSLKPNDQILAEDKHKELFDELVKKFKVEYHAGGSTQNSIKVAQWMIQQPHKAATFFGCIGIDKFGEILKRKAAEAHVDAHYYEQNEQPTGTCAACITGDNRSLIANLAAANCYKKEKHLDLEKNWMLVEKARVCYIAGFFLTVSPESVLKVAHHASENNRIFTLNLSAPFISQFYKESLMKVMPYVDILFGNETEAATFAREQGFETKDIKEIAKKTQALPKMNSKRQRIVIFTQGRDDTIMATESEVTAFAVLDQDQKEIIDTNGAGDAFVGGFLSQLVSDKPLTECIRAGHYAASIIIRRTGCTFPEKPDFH

[31] = tested on: Rattus norvegicus; assay: Inhibition of the licking and biting response at 20 mg/kg, po in rat by formalin paw antinociceptive assay; assay type: functional; settings: Sprague-Dawley
Outline: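 Screening: fasted male SD rats (105–115 g), three per compound, 20 mg/kg po in 0.1% MC 15 min before 2% formalin (50 μL s.c., right hindpaw). Licking/biting scored 5 s per 30 s; percent inhibition reported for 2nd phase (15–30 min); positive control 5 mg/kg po each run.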

[32] = Solubility in water at pH 7.4

C[C@H]1O[C@@H](n2cc(-c3ccccc3)c3c(NCC(=O)NC4CC4)ncnc32)[C@H](O)[C@@H]1O
Inhibition [1]: <50%
ED50 [2]: 1.6 mg/kg
ED50 [3]: 4.1 mg/kg
ED50 [4]: 6.5 mg/kg
ED50 [5]: 2.5 mg/kg
ED50 [6]: 2.6 mg/kg
ED50 [7]: 3.8 mg/kg
CL/F [8]: 2.1 L/h/kg
Inhibition [9]: <50%
ED50 [10]: > 300 mg/kg
ED50 [11]: > 300 mg/kg
ED50 [12]: 102 mg/kg
ED50 [13]: 62 mg/kg
ED50 [14]: 0.9 mg/kg
bioavailability [15]: 128%
half-life [16]: 0.3 h
half-life [17]: 5.2 h
half-life [18]: 3.3 h
Activity [19]: Non-toxic
half-life [20]: 2 h
Tmax [21]: 0.3 h
Tmax [22]: 0.3 h
Cmax [23]: 0.66 µg/mL
Cmax [24]: 0.518 µg/mL
AUC at 24 h [25]: 0.981 µg·h/mL
AUC at 24 h [26]: 1.49 µg·h/mL
Vdss [27]: 3.3 L/kg
Vdss [28]: 6.3 L/kg
CL/F [29]: 3.4 L/h/kg
IC50 [30]: 3 nM
inhibition in vivo at 20 mg/kg [31]: 66%
solubility [32]: 0.032 mg/mL (≈ 75.6 µM)
